Reference: ChEMBL document CHEMBL3044834, “Novel protoporphyrinogen oxidase inhibitors: 3H-pyrazolo[3,4-d][1,2,3]triazin-4-one derivatives” (J Agric Food Chem, 2008)

tested on: Echinochloa crus-galli; test: Herbicidal activity against Echinochloa crus-galli (barnyard grass) assessed as inhibition of fresh weed plant weight at 1500 g/ha using pre-emergence treatment protocol; assay type: functional

SMILES | inhibition at 1500 g/ha [%]
C#CCOc1cc(-n2nnc3nn(CC=C)cc3c2=O)c(F)cc1Cl | 40.9
C#CCN1C(=O)COc2cc(F)c(-n3nnc4nn(CCC)cc4c3=O)cc21 | 37.8

tested on: Digitaria sanguinalis; test: Herbicidal activity against Digitaria sanguinalis (hairy crabgrass) assessed as inhibition of fresh weed plant weight at 750 g/ha using post-emergence treatment protocol; assay type: functional
Summary of the method: (§1)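 Test compounds made up as emulsions by dissolving in 100 µL N,N-dimethylformamide, then adding a little Tween 20 and water. For post-emergence, weed seedlings at one leaf and one stem were sprayed at the same rates as the pre-emergence test. Fresh weight was recorded 15 days after treatment and expressed as percent inhibition versus controls. All treatments were run in triplicate.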

SMILES | inhibition at 750 g/ha [%]
C#CCOc1cc(-n2nnc3nn(CC=C)cc3c2=O)c(F)cc1Cl | 13.9
C#CCN1C(=O)COc2cc(F)c(-n3nnc4nn(CCC)cc4c3=O)cc21 | 22.2

tested on: Amaranthus retroflexus; test: Herbicidal activity against Amaranthus retroflexus assessed as inhibition of fresh weed plant weight at 750 g/ha using pre-emergence treatment protocol; assay type: functional; summary of the method: as §1

SMILES | inhibition at 750 g/ha [%]
C#CCOc1cc(-n2nnc3nn(CC=C)cc3c2=O)c(F)cc1Cl | 93.4
C#CCN1C(=O)COc2cc(F)c(-n3nnc4nn(CCC)cc4c3=O)cc21 | 100

tested on: Amaranthus retroflexus; test: Herbicidal activity against Amaranthus retroflexus assessed as inhibition of fresh weed plant weight at 375 g/ha using post-emergence treatment protocol; assay type: functional; summary of the method: as §1

SMILES | inhibition at 375 g/ha [%]
C#CCOc1cc(-n2nnc3nn(CC=C)cc3c2=O)c(F)cc1Cl | 100
C#CCN1C(=O)COc2cc(F)c(-n3nnc4nn(CCC)cc4c3=O)cc21 | 100

tested on: Brassica rapa subsp. oleifera; test: Herbicidal activity against Brassica rapa subsp. oleifera assessed as inhibition of fresh weed plant weight at 187.5 g/ha using post-emergence treatment protocol; assay type: functional; summary of the method: as §1

SMILES | inhibition at 187.5 g/ha [%]
C#CCOc1cc(-n2nnc3nn(CC=C)cc3c2=O)c(F)cc1Cl | 2.9
C#CCN1C(=O)COc2cc(F)c(-n3nnc4nn(CCC)cc4c3=O)cc21 | 11.4

tested on: Echinochloa crus-galli; test: Herbicidal activity against Echinochloa crus-galli (barnyard grass) assessed as inhibition of fresh weed plant weight at 375 g/ha using pre-emergence treatment protocol; assay type: functional; summary of the method: as §1

SMILES | inhibition at 375 g/ha [%]
C#CCOc1cc(-n2nnc3nn(CC=C)cc3c2=O)c(F)cc1Cl | 0
C#CCN1C(=O)COc2cc(F)c(-n3nnc4nn(CCC)cc4c3=O)cc21 | 5.6

tested on: Digitaria sanguinalis; test: Herbicidal activity against Digitaria sanguinalis (hairy crabgrass) assessed as inhibition of fresh weed plant weight at 1500 g/ha using post-emergence treatment protocol; assay type: functional; summary of the method: as §1

SMILES | inhibition at 1500 g/ha [%]
C#CCOc1cc(-n2nnc3nn(CC=C)cc3c2=O)c(F)cc1Cl | 36.1
C#CCN1C(=O)COc2cc(F)c(-n3nnc4nn(CCC)cc4c3=O)cc21 | 43.8

tested on: Digitaria sanguinalis; test: Herbicidal activity against Digitaria sanguinalis (hairy crabgrass) assessed as inhibition of fresh weed plant weight at 375 g/ha using post-emergence treatment protocol; assay type: functional; summary of the method: as §1

SMILES | inhibition at 375 g/ha [%]
C#CCOc1cc(-n2nnc3nn(CC=C)cc3c2=O)c(F)cc1Cl | 8.3
C#CCN1C(=O)COc2cc(F)c(-n3nnc4nn(CCC)cc4c3=O)cc21 | 16.7

tested on: Amaranthus retroflexus; test: Herbicidal activity against Amaranthus retroflexus assessed as inhibition of fresh weed plant weight at 187.5 g/ha using post-emergence treatment protocol; assay type: functional; summary of the method: as §1

SMILES | inhibition at 187.5 g/ha [%]
C#CCOc1cc(-n2nnc3nn(CC=C)cc3c2=O)c(F)cc1Cl | 22
C#CCN1C(=O)COc2cc(F)c(-n3nnc4nn(CCC)cc4c3=O)cc21 | 56.1

tested on: Brassica rapa subsp. oleifera; test: Herbicidal activity against Brassica rapa subsp. oleifera assessed as inhibition of fresh weed plant weight at 750 g/ha using post-emergence treatment protocol; assay type: functional; summary of the method: as §1

SMILES | inhibition at 750 g/ha [%]
C#CCOc1cc(-n2nnc3nn(CC=C)cc3c2=O)c(F)cc1Cl | 36.6
C#CCN1C(=O)COc2cc(F)c(-n3nnc4nn(CCC)cc4c3=O)cc21 | 19.4

tested on: Echinochloa crus-galli; test: Herbicidal activity against Echinochloa crus-galli (barnyard grass) assessed as inhibition of fresh weed plant weight at 187.5 g/ha using pre-emergence treatment protocol; assay type: functional; summary of the method: as §1

SMILES | inhibition at 187.5 g/ha [%]
C#CCOc1cc(-n2nnc3nn(CC=C)cc3c2=O)c(F)cc1Cl | 0
C#CCN1C(=O)COc2cc(F)c(-n3nnc4nn(CCC)cc4c3=O)cc21 | 0

tested on: Amaranthus retroflexus; test: Herbicidal activity against Amaranthus retroflexus assessed as inhibition of fresh weed plant weight at 750 g/ha using post-emergence treatment protocol; assay type: functional; summary of the method: as §1

SMILES | inhibition at 750 g/ha [%]
C#CCOc1cc(-n2nnc3nn(CC=C)cc3c2=O)c(F)cc1Cl | 100
C#CCN1C(=O)COc2cc(F)c(-n3nnc4nn(CCC)cc4c3=O)cc21 | 100

tested on: Digitaria sanguinalis; test: Herbicidal activity against Digitaria sanguinalis (hairy crabgrass) assessed as inhibition of fresh weed plant weight at 1500 g/ha using pre-emergence treatment protocol; assay type: functional

SMILES | inhibition at 1500 g/ha [%]
C#CCOc1cc(-n2nnc3nn(CC=C)cc3c2=O)c(F)cc1Cl | 79.6
C#CCN1C(=O)COc2cc(F)c(-n3nnc4nn(CCC)cc4c3=O)cc21 | 51.6

tested on: Digitaria sanguinalis; test: Herbicidal activity against Digitaria sanguinalis (hairy crabgrass) assessed as inhibition of fresh weed plant weight at 187.5 g/ha using pre-emergence treatment protocol; assay type: functional

SMILES | inhibition at 187.5 g/ha [%]
C#CCOc1cc(-n2nnc3nn(CC=C)cc3c2=O)c(F)cc1Cl | 2.2
C#CCN1C(=O)COc2cc(F)c(-n3nnc4nn(CCC)cc4c3=O)cc21 | 0

tested on: Amaranthus retroflexus; test: Herbicidal activity against Amaranthus retroflexus assessed as inhibition of fresh weed plant weight at 1500 g/ha using post-emergence treatment protocol; assay type: functional; summary of the method: as §1

SMILES | inhibition at 1500 g/ha [%]
C#CCOc1cc(-n2nnc3nn(CC=C)cc3c2=O)c(F)cc1Cl | 100
C#CCN1C(=O)COc2cc(F)c(-n3nnc4nn(CCC)cc4c3=O)cc21 | 100

tested on: Brassica rapa subsp. oleifera; test: Herbicidal activity against Brassica rapa subsp. oleifera assessed as inhibition of fresh weed plant weight at 375 g/ha using pre-emergence treatment protocol; assay type: functional

SMILES | inhibition at 375 g/ha [%]
C#CCOc1cc(-n2nnc3nn(CC=C)cc3c2=O)c(F)cc1Cl | 25.4
C#CCN1C(=O)COc2cc(F)c(-n3nnc4nn(CCC)cc4c3=O)cc21 | 45.5

tested on: Amaranthus retroflexus; test: Herbicidal activity against Amaranthus retroflexus assessed as inhibition of fresh weed plant weight at 187.5 g/ha using pre-emergence treatment protocol; assay type: functional

SMILES | inhibition at 187.5 g/ha [%]
C#CCOc1cc(-n2nnc3nn(CC=C)cc3c2=O)c(F)cc1Cl | 41
C#CCN1C(=O)COc2cc(F)c(-n3nnc4nn(CCC)cc4c3=O)cc21 | 100

tested on: Brassica rapa subsp. oleifera; test: Herbicidal activity against Brassica rapa subsp. oleifera assessed as inhibition of fresh weed plant weight at 1500 g/ha using post-emergence treatment protocol; assay type: functional; summary of the method: as §1

SMILES | inhibition at 1500 g/ha [%]
C#CCOc1cc(-n2nnc3nn(CC=C)cc3c2=O)c(F)cc1Cl | 70.3
C#CCN1C(=O)COc2cc(F)c(-n3nnc4nn(CCC)cc4c3=O)cc21 | 27.9

tested on: Echinochloa crus-galli; test: Herbicidal activity against Echinochloa crus-galli (barnyard grass) assessed as inhibition of fresh weed plant weight at 375 g/ha using post-emergence treatment protocol; assay type: functional; summary of the method: as §1

SMILES | inhibition at 375 g/ha [%]
C#CCOc1cc(-n2nnc3nn(CC=C)cc3c2=O)c(F)cc1Cl | 0.5
C#CCN1C(=O)COc2cc(F)c(-n3nnc4nn(CCC)cc4c3=O)cc21 | 11.2

tested on: Digitaria sanguinalis; test: Herbicidal activity against Digitaria sanguinalis (hairy crabgrass) assessed as inhibition of fresh weed plant weight at 187.5 g/ha using post-emergence treatment protocol; assay type: functional; summary of the method: as §1

SMILES | inhibition at 187.5 g/ha [%]
C#CCOc1cc(-n2nnc3nn(CC=C)cc3c2=O)c(F)cc1Cl | 0
C#CCN1C(=O)COc2cc(F)c(-n3nnc4nn(CCC)cc4c3=O)cc21 | 13.9

tested on: Digitaria sanguinalis; test: Herbicidal activity against Digitaria sanguinalis (hairy crabgrass) assessed as inhibition of fresh weed plant weight at 750 g/ha using pre-emergence treatment protocol; assay type: functional

SMILES | inhibition at 750 g/ha [%]
C#CCOc1cc(-n2nnc3nn(CC=C)cc3c2=O)c(F)cc1Cl | 47.8
C#CCN1C(=O)COc2cc(F)c(-n3nnc4nn(CCC)cc4c3=O)cc21 | 32.6

tested on: Echinochloa crus-galli; test: Herbicidal activity against Echinochloa crus-galli (barnyard grass) assessed as inhibition of fresh weed plant weight at 750 g/ha using post-emergence treatment protocol; assay type: functional; summary of the method: as §1

SMILES | inhibition at 750 g/ha [%]
C#CCOc1cc(-n2nnc3nn(CC=C)cc3c2=O)c(F)cc1Cl | 9.3
C#CCN1C(=O)COc2cc(F)c(-n3nnc4nn(CCC)cc4c3=O)cc21 | 25.9

tested on: Digitaria sanguinalis; test: Herbicidal activity against Digitaria sanguinalis (hairy crabgrass) assessed as inhibition of fresh weed plant weight at 375 g/ha using pre-emergence treatment protocol; assay type: functional

SMILES | inhibition at 375 g/ha [%]
C#CCOc1cc(-n2nnc3nn(CC=C)cc3c2=O)c(F)cc1Cl | 6.5
C#CCN1C(=O)COc2cc(F)c(-n3nnc4nn(CCC)cc4c3=O)cc21 | 26.1

tested on: Amaranthus retroflexus; test: Herbicidal activity against Amaranthus retroflexus assessed as inhibition of fresh weed plant weight at 1500 g/ha using pre-emergence treatment protocol; assay type: functional

SMILES | inhibition at 1500 g/ha [%]
C#CCOc1cc(-n2nnc3nn(CC=C)cc3c2=O)c(F)cc1Cl | 100
C#CCN1C(=O)COc2cc(F)c(-n3nnc4nn(CCC)cc4c3=O)cc21 | 100

tested on: Brassica rapa subsp. oleifera; test: Herbicidal activity against Brassica rapa subsp. oleifera assessed as inhibition of fresh weed plant weight at 375 g/ha using post-emergence treatment protocol; assay type: functional; summary of the method: as §1

SMILES | inhibition at 375 g/ha [%]
C#CCOc1cc(-n2nnc3nn(CC=C)cc3c2=O)c(F)cc1Cl | 18.9
C#CCN1C(=O)COc2cc(F)c(-n3nnc4nn(CCC)cc4c3=O)cc21 | 18.9

tested on: Brassica rapa subsp. oleifera; test: Herbicidal activity against Brassica rapa subsp. oleifera assessed as inhibition of fresh weed plant weight at 1500 g/ha using pre-emergence treatment protocol; assay type: functional

SMILES | inhibition at 1500 g/ha [%]
C#CCOc1cc(-n2nnc3nn(CC=C)cc3c2=O)c(F)cc1Cl | 65.8
C#CCN1C(=O)COc2cc(F)c(-n3nnc4nn(CCC)cc4c3=O)cc21 | 75.1

tested on: Echinochloa crus-galli; test: Herbicidal activity against Echinochloa crus-galli (barnyard grass) assessed as inhibition of fresh weed plant weight at 1500 g/ha using post-emergence treatment protocol; assay type: functional; summary of the method: as §1

SMILES | inhibition at 1500 g/ha [%]
C#CCOc1cc(-n2nnc3nn(CC=C)cc3c2=O)c(F)cc1Cl | 20.3
C#CCN1C(=O)COc2cc(F)c(-n3nnc4nn(CCC)cc4c3=O)cc21 | 40.9

tested on: Echinochloa crus-galli; test: Herbicidal activity against Echinochloa crus-galli (barnyard grass) assessed as inhibition of fresh weed plant weight at 187.5 g/ha using post-emergence treatment protocol; assay type: functional; summary of the method: as §1

SMILES | inhibition at 187.5 g/ha [%]
C#CCOc1cc(-n2nnc3nn(CC=C)cc3c2=O)c(F)cc1Cl | 0
C#CCN1C(=O)COc2cc(F)c(-n3nnc4nn(CCC)cc4c3=O)cc21 | 10.2

tested on: Amaranthus retroflexus; test: Herbicidal activity against Amaranthus retroflexus assessed as inhibition of fresh weed plant weight at 375 g/ha using pre-emergence treatment protocol; assay type: functional

SMILES | inhibition at 375 g/ha [%]
C#CCOc1cc(-n2nnc3nn(CC=C)cc3c2=O)c(F)cc1Cl | 90.2
C#CCN1C(=O)COc2cc(F)c(-n3nnc4nn(CCC)cc4c3=O)cc21 | 100

tested on: Brassica rapa subsp. oleifera; test: Herbicidal activity against Brassica rapa subsp. oleifera assessed as inhibition of fresh weed plant weight at 750 g/ha using pre-emergence treatment protocol; assay type: functional

SMILES | inhibition at 750 g/ha [%]
C#CCOc1cc(-n2nnc3nn(CC=C)cc3c2=O)c(F)cc1Cl | 37.3
C#CCN1C(=O)COc2cc(F)c(-n3nnc4nn(CCC)cc4c3=O)cc21 | 55.2

tested on: Echinochloa crus-galli; test: Herbicidal activity against Echinochloa crus-galli (barnyard grass) assessed as inhibition of fresh weed plant weight at 750 g/ha using pre-emergence treatment protocol; assay type: functional

SMILES | inhibition at 750 g/ha [%]
C#CCOc1cc(-n2nnc3nn(CC=C)cc3c2=O)c(F)cc1Cl | 19.5
C#CCN1C(=O)COc2cc(F)c(-n3nnc4nn(CCC)cc4c3=O)cc21 | 16.9

tested on: Brassica rapa subsp. oleifera; test: Herbicidal activity against Brassica rapa subsp. oleifera assessed as inhibition of fresh weed plant weight at 187.5 g/ha using pre-emergence treatment protocol; assay type: functional

SMILES | inhibition at 187.5 g/ha [%]
C#CCOc1cc(-n2nnc3nn(CC=C)cc3c2=O)c(F)cc1Cl | 16.4
C#CCN1C(=O)COc2cc(F)c(-n3nnc4nn(CCC)cc4c3=O)cc21 | 16.4
